The text below walks through data of ChEMBL document CHEMBL5038582, “Adamantyl Isothiocyanates as Mutant p53 Rescuing Agents and Their Structure-Activity Relationships” (J Med Chem, 2021).

Calls of active or inactive are those of the source. No cut-off for these calls is given here.

The subject of assay [1] is MDA-MB-231. The assay is described as follows: Antiproliferative activity against human MDA-MB-231 cells expressing p53 R280K mutant assessed as inhibition of cell growth incubated for 24 hrs by WST-1 assay. Format: functional, cell-based. The following applies: MDA-MB-231, 24 h. Put shortly: (§1)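 WST-1 proliferation assay. Compound diluted in DMSO and added to cells at 1% DMSO final. 4,000 cells/well in duplicate; DMSO-only wells as control, cell-free medium wells for background.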

Assay [2] relates to MDA-MB-231. The assay is described as follows: Antiproliferative activity against human MDA-MB-231 cells expressing p53 R280K mutant assessed as inhibition of cell growth incubated for 72 hrs by WST-1 assay. Format: functional, cell-based. The following applies: MDA-MB-231, 72 h. Summed up: as §1
A general note: Formazan colour is commonly taken as a measure of viable cells.

In assay [3] the test system is MCF7. The experiment in a line: Antiproliferative activity against human MCF7 cells expressing WT p53 assessed as inhibition of cell growth at 10 to 50 uM incubated for 24 to 72 hrs by WST-1 assay. Format: functional, cell-based. The following applies: dose 10-50 µM, time 24-72 hrs. Put shortly: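 WST-1 proliferation assay. Compound diluted in DMSO so that 10 μl of stock in 1 ml of cells (40,000 cells/ml) gives the test concentration at 1% DMSO. Cells plated at 4,000/well in duplicate and incubated at 37 °C for 24 h or 72 h. Result given as % of the 1% DMSO control.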

Assay [4] deals with MDA-MB-231. The assay is described as follows: Inhibition of colony formation in human MDA-MB-231 expressing p53 R280K mutant assessed as decrease in number of colonies at 1.5 to 24 uM incubated for 24 hrs followed by incubation in fresh medium for 10 days by methylene blue staining based analysis. The following applies: dose 1.5-24 µM. Format: functional, cell-based. Put shortly:
(§2)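 500 cells/well seeded 24 h before treatment. Cells exposed to compound or DMSO control for 24 h at 37 °C, then grown 10 days at 37 °C in RPMI with 10% FBS. Colonies fixed in methanol, stained with methylene blue and counted. Survival expressed as percent of DMSO control.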

Assay [5] concerns MCF7. The experiment in a line: Induction of apoptosis in human MCF-7 cells expressing wild type p53 assessed increase in number of Annexin-V stained cells at 6 to 12 uM incubated for 24 hrs by AnnexinV-FITC and PI staining based flow cytometry. The following applies: dose 6-12 µM. Type of assay: functional, cell-based. Summed up: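 24 h treatment, DMSO control. Cells scraped, washed in PBS, then given fluorochrome-conjugated Annexin V for 15 min at RT in the dark, followed by PI (0.1 µg/ml) in binding buffer. Read by flow cytometry on LSRFortessa. Annexin V-positive cells expressed relative to the DMSO control.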
In general terms: In flow cytometry, cells or beads pass a laser one at a time.

For assay [6], the system named is MDA-MB-231. The experiment in a line: Induction of apoptosis in human MDA-MB-231 cells expressing p53 R280K mutant assessed as decrease in level of uncleaved caspase 3 level at 6 to 12 uM measured after 24 hrs by western blotting analysis. Format: functional, cell-based. The following applies: dose 6-12 µM. Summed up:
(§3)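 Cells treated with DMSO or compound at 6 or 12 µM for 24 h, then lysed in Tris-Cl pH 8.0/NaCl/glycerol/NP-40/EDTA buffer with protease inhibitors. 100 µg lysate resolved on 4-12% SDS-PAGE and blotted to PVDF. Probed with anti-PARP or anti-caspase 3, then HRP secondary and ECL. GAPDH reprobe as control.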
A general note: In western blotting, separated proteins are transferred to a membrane and probed.

Assay [7] concerns MDA-MB-468. The experiment in a line: Induction of apoptosis in human MDA-MB-468 cells expressing p53 R273H mutant assessed as decrease in level of uncleaved caspase 3 level at 6 to 12 uM measured after 24 hrs by western blotting analysis. Format: functional, cell-based. As to conditions: dose 6-12 µM. Put shortly:
as §3

The test system of assay [8] is MDA-MB-231. The assay is described as follows: Induction of apoptosis in human MDA-MB-231 cells expressing p53 R280K mutant assessed as decrease in level of uncleaved PARP1 level at 6 to 12 uM measured after 24 hrs by western blotting analysis. Type of assay: functional, cell-based. As to conditions: dose 6-12 µM. Put shortly: as §3
The subject of assay [9] is MCF7. The experiment in a line: Induction of apoptosis in human MCF7 cells expressing wild type p53 assessed as decrease in level of uncleaved PARP1 level at 6 to 12 uM measured after 24 hrs by western blotting analysis. Type of assay: functional, cell-based. As to conditions: dose 6-12 µM. Put shortly:
as §3

The subject of assay [10] is MDA-MB-468. The assay is described as follows: Downregulation of p53 R273H mutant expression in human MDA-MB-468 cells at 6 to 12 uM measured after 24 hrs by immunoblot analysis. Type of assay: functional, cell-based. As to conditions: dose 6-12 µM. Summed up:
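24 h exposure to 6 or 12 μM, DMSO control. Lysis in Tris pH 8.0/NaCl/glycerol/NP-40/EDTA buffer with protease inhibitors. 20 µg (MDA-MB-231, MDA-MB-468) or 50 µg (MCF-7) of lysate run on 4-12% SDS-PAGE. Blot probed with p53 DO-1, GAPDH used for reprobe/loading. Triplicate experiments.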

In assay [11] the test system is Cellular tumor antigen p53 (Homo sapiens), P04637 [R280K]. The assay is described as follows: Reactivation of transactivation function to p53 R280K mutant in human MDA-MB-231 cells assessed as increase in p21 mRNA expression at 6 uM incubated for 4 hrs by qRT-PCR analysis. Type of assay: cell-based. The following applies: filed as activator. Put shortly:
(§4)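 Cells treated with DMSO or 6 µM test compound for 4 h. RNA extracted, cDNA synthesised, transcript measured by TaqMan qRT-PCR and normalised to GAPDH. Averages from triplicates of repeated experiments, with standard deviation.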

The test system is the same in assay [12]. The assay is described as follows: Reactivation of transactivation function to p53 R280K mutant in human MDA-MB-231 cells assessed as increase in NOXA mRNA expression at 6 uM incubated for 4 hrs by qRT-PCR analysis. Type of assay: cell-based. As to conditions: filed as activator. Put shortly:
as §4

The target of assay [13] is Cellular tumor antigen p53 (Homo sapiens) (UniProt P04637). The assay is described as follows: Activation of p53 in human MCF7 cells assessed as increase in p21 mRNA expression at 6 uM incubated for 4 hrs by qRT-PCR analysis. Type of assay: cell-based. The following applies: filed as activator. Summed up: as §4
Assay [14] deals with MDA-MB-231. The experiment in a line: Effect on p53 R280K mutant mRNA expression in human MDA-MB-231 cells at 6 uM measured after 4 hrs by qRT-PCR analysis. Format: functional, cell-based. Put shortly:
as §4

Assay [15] concerns MDA-MB-468. The experiment in a line: Effect on p53 R273H mutant mRNA expression in human MDA-MB-468 cells at 6 uM measured after 4 hrs by qRT-PCR analysis. Type of assay: functional, cell-based. Put shortly:
as §4

Another assay has as its system CCD-841CoN. The experiment in a line: Cytotoxicity against human CCD841 cells harboring wild type p53 assessed as inhibition of cell growth at 10 to 50 uM incubated for 24 to 72 hrs by WST-1 assay. Format: functional, cell-based. As to conditions: dose 10-50 µM, time 24-72 hrs.
The subject of assay [16] is MCF7. The experiment in a line: Inhibition of colony formation in human MCF7 cells expressing wild type p53 assessed as decrease in number of colonies at 1.5 to 24 uM incubated for 24 hrs followed by incubation in fresh medium for 10 days by methylene blue staining based analysis. Format: functional, cell-based. As to conditions: dose 1.5-24 µM. Put shortly: as §2
For assay [17], the system named is MDA-MB-231. The experiment in a line: Induction of apoptosis in human MDA-MB-231 cells expressing p53 R280K mutant assessed as increase in level of cleaved PARP1 level at 6 to 12 uM measured after 24 hrs by western blotting analysis. Type of assay: functional, cell-based. The following applies: dose 6-12 µM. Put shortly:
as §3

Assay [18] concerns MCF7. The experiment in a line: Upregulation of p53 expression in human MCF7 cells at 6 to 12 uM measured after 24 hrs by immunoblot analysis. As to conditions: dose 6-12 µM. Type of assay: functional, cell-based. Put shortly: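 Cells treated with DMSO or compound at 6 or 12 µM for 24 h and lysed. 50 µg MCF-7 lysate resolved by SDS-PAGE and probed with p53 DO-1 antibody. Reprobed with anti-GAPDH as loading control. Run in triplicate.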

In assay [19] the test system is MCF7. The assay is described as follows: Upregulation of p53 mRNA expression in human MCF7 cells at 6 uM measured after 4 hrs by qRT-PCR analysis. Format: functional, cell-based. Put shortly: as §4
For assay [20], the system named is MDA-MB-231. The assay is described as follows: Downregulation of p53 R280K mutant expression in human MDA-MB-231 cells at 6 to 12 uM measured after 24 hrs by immunoblot analysis. The following applies: dose 6-12 µM.

The term IC50 denotes the concentration that inhibits the measured activity by half.

Turning to `[Se]=C=NCCC12CC3CC(CC(C3)C1)C2`, the IC50 in the assay with MDA-MB-231 [1] and in the assay with MDA-MB-231 [2] was 6 µM throughout. Also, the outcome (in the assay with MCF7 [3]; with MDA-MB-231 [6]; in the assay on MDA-MB-468 [7]; in the assay with MDA-MB-231 [8]; in [11]; in [12]) was Active. For the same molecule, the result (in assay [13]; in the assay on MDA-MB-231 [17]; with MCF7 [18]; with MCF7 [19]) was Active. In addition, the inhibition result with MDA-MB-231 [4], with MDA-MB-468 [10] and with MCF7 [16] was “Active” throughout. Further, the outcome in the assay on MCF7 [5], in the assay on MCF7 [9], in the assay with MDA-MB-231 [14], with MDA-MB-468 [15] and in the assay on CCD-841CoN was inactive. Moreover, in the assay on MDA-MB-231 [20], the “p53 R280K downregulation (active/not active)” value is “Active”.
As to `S=C=NCCCC12CC3CC(CC(C3)C1)C2`, the half-inhibitory concentration (IC50) in the assay on MDA-MB-231 [1] and in the assay on MDA-MB-231 [2] was 12 µM throughout. The result (in the assay on MCF7 [3]; in the assay on MDA-MB-231 [6]; in the assay with MDA-MB-468 [7]; with MDA-MB-231 [8]; in assay [11]; in [12]) was Active. In addition, the outcome (in [13]; in the assay on MDA-MB-231 [17]; in the assay on MCF7 [19]) was Active. The inhibition entry in the assay on MDA-MB-231 [4], with MDA-MB-468 [10] and in the assay on MCF7 [16] was “Active” each time. Also, the outcome with MCF7 [5], in the assay with MCF7 [9], in the assay with MDA-MB-231 [14], with MDA-MB-468 [15], with CCD-841CoN and with MCF7 [18] was inactive. For the same molecule, the “p53 R280K downregulation (active/not active)” value with MDA-MB-231 [20] is “Active”.
